Test results reported in ChEMBL document CHEMBL4251674, “Bioactivity-Based Molecular Networking for the Discovery of Drug Leads in Natural Product Bioassay-Guided Fractionation” (J Nat Prod, 2018).
Calls of active or inactive are those of the source. No cut-off for these calls is given here.

Legend:
Chikungunya virus = test: Antiviral activity against Chikungunya virus 899 infected in African green monkey Vero cells assessed as inhibition of virus-induced cytopathic effect after 6 to 7 days by MTS assay; assay type: functional, organism-based; conditions: for EC50: Chikungunya virus, 899, Vero
Outline: (§1)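 Cell-based CHIKV replication assay in Vero cells. EC50 is the concentration that reduces CHIKV replication by 50%. CC50 is the concentration that reduces natural growth of the host cells by 50%. […]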

[1] = Selectivity index, ratio of CC50 for African green monkey Vero cells to EC50 for Chikungunya virus 899 infected in African green monkey Vero cells; assay type: toxicity; conditions: read-out: Selectivity Index; outline: as §1

SMILES	EC50 (Chikungunya virus)	selectivity ratio [1]	inhibition (Chikungunya virus)
CCC/C=C/C=C/C=C\C(=O)O[C@@H]1[C@@H](C)[C@]2(O)[C@@H]3C=C(C)C(=O)[C@H]3CC(CO)=C[C@H]2[C@@H]2C(C)(C)[C@]12OC(=O)C(C)C	400 nM	34	–
C=C1[C@H](OCC(C)C)[C@@H](OC(C)=O)[C@@H](OC(=O)c2cccnc2)C(C)(C)/C=C/[C@H](C)C(=O)[C@@]2(OC(C)=O)C[C@@](C)(OC(=O)c3cccnc3)[C@H](OC(C)=O)[C@@H]2[C@H]1OC(C)=O	–	–	inactive
C=C1[C@H](OC(=O)c2ccccc2)[C@@H](OC(C)=O)[C@@H](OC(=O)c2cccnc2)C(C)(C)/C=C/[C@H](C)C(=O)[C@@]2(O)C[C@@](C)(OC(=O)c3cccnc3)[C@H](OC(C)=O)[C@@H]2[C@H]1OC(C)=O	–	–	inactive
C=C1[C@H](OC(=O)c2ccccc2)[C@@H](OC(C)=O)[C@@H](OC(=O)c2cccnc2)C(C)(C)/C=C/[C@H](C)C(=O)[C@@]2(O)C[C@@](C)(OC(=O)c3cccnc3)[C@H](OC(C)=O)[C@@H]2[C@H]1OCC(C)C	–	–	inactive
CC(=O)O[C@H]1[C@@H](OC(C)=O)C(C)(C)/C=C/[C@H](C)C(=O)[C@@]2(OC(C)=O)C[C@@](C)(OC(C)=O)[C@H](O)[C@@H]2[C@H]2OC(=O)CC[C@@]2(OC(C)=O)[C@@H]1OCC(C)C	–	–	inactive
CCCCC/C=C/C=C\C(=O)O[C@@H]1[C@@H](C)[C@]2(O)[C@@H]3C=C(C)C(=O)[C@H]3CC(CO)=C[C@H]2[C@@H]2C(C)(C)[C@]12OC(=O)C(C)C	900 nM	6	–
C=C1[C@H](OC(=O)c2ccccc2)[C@@H](O)[C@@H](OC(C)=O)C(C)(C)/C=C/[C@H](C)C(=O)[C@@]2(O)C[C@@](C)(OC(C)=O)[C@H](O)[C@@H]2[C@H]1OC(=O)c1ccccc1	–	–	inactive
C=C1[C@H](OC(=O)c2ccccc2)[C@@H](OC(C)=O)[C@@H](OC(C)=O)C(C)(C)/C=C/[C@H](C)C(=O)[C@@]2(O)C[C@@](C)(OC(C)=O)[C@H](O)[C@@H]2[C@H]1OCC(C)C	–	–	inactive
C=C1[C@H](OC(=O)c2ccccc2)[C@@H](OC(C)=O)[C@@H](OC(=O)c2cccnc2)C(C)(C)/C=C/[C@H](C)C(=O)[C@@]2(OC(C)=O)C[C@@](C)(OC(=O)c3cccnc3)[C@H](OC(C)=O)[C@@H]2[C@H]1OC(C)=O	–	–	inactive
CC(=O)O[C@H]1[C@@H](OC(C)=O)C(C)(C)/C=C/[C@@](C)(O)C(=O)[C@@]2(OC(C)=O)C[C@@](C)(OC(C)=O)[C@H](OC(C)=O)[C@@H]2[C@H]2OC(=O)CC[C@@]2(OC(C)=O)[C@@H]1OCC(C)C	–	–	inactive
C=C1[C@H](OCC(C)C)[C@@H](OC(C)=O)[C@@H](OC(C)=O)C(C)(C)/C=C/[C@H](C)C(=O)[C@@]2(O)C[C@@](C)(OC(C)=O)[C@H](OC(=O)COC(=O)c3ccccc3)[C@@H]2[C@H]1OC(C)=O	–	–	inactive
C=C1[C@H](OC(=O)c2ccccc2)[C@@H](OC(C)=O)[C@@H](OC(C)=O)C(C)(C)/C=C/[C@H](C)C(=O)[C@@]2(O)C[C@@](C)(O)[C@H](OC(C)=O)[C@@H]2[C@H]1OCC(C)C	–	–	inactive
CC/C=C\C/C=C/C=C\C(=O)O[C@@H]1[C@@H](C)[C@]2(O)[C@@H]3C=C(C)C(=O)[C@H]3CC(CO)=C[C@H]2[C@@H]2C(C)(C)[C@]12OC(=O)C(C)C	12600 nM	4	–
C=C1[C@H](OC(=O)c2ccccc2)[C@@H](OC(C)=O)[C@@H](OC(C)=O)C(C)(C)/C=C/[C@H](C)C(=O)[C@@]2(O)C[C@@](C)(OC(C)=O)[C@H](OC(C)=O)[C@@H]2[C@H]1OCC(C)C	–	–	inactive
C=C1[C@H](OC(=O)c2ccccc2)[C@@H](OC(C)=O)[C@@H](OC(C)=O)C(C)(C)/C=C/[C@H](C)C(=O)[C@@]2(O)C[C@@](C)(OC(C)=O)[C@H](O)[C@@H]2[C@H]1OC(=O)c1ccccc1	–	–	inactive
CC(=O)O[C@H]1[C@@H](OC(C)=O)C(C)(C)/C=C/[C@@](C)(O)C(=O)[C@@]2(O)C[C@@](C)(OC(C)=O)[C@H](OC(C)=O)[C@@H]2[C@H]2OC(=O)CC[C@@]2(OCC(C)C)[C@@H]1OCC(C)C	–	–	inactive
C=C1[C@H](OC(=O)c2ccccc2)[C@@H](OC(C)=O)[C@@H](OC(C)=O)C(C)(C)/C=C/[C@H](C)C(=O)[C@@]2(O)C[C@H](C)[C@H](OC(C)=O)[C@@H]2[C@H]1OCC(C)C	–	–	inactive
CCC/C=C/C=C\C(=O)O[C@@H]1[C@@H](C)[C@]2(O)[C@@H]3C=C(C)C(=O)[C@H]3CC(CO)=C[C@H]2[C@@H]2C(C)(C)[C@]12OC(=O)C(C)C	600 nM	41	–
C=C1[C@H](OCC(C)C)[C@@H](OC(C)=O)[C@@H](OC(C)=O)C(C)(C)/C=C/[C@H](C)C(=O)[C@@]2(O)C[C@@](C)(OC(C)=O)[C@H](OC(=O)c3ccccc3)[C@@H]2[C@H]1OCC(C)C	–	–	inactive
C=C1[C@H](OC(=O)c2ccccc2)[C@@H](OC(C)=O)[C@@H](OC(C)=O)C(C)(C)/C=C/[C@H](C)C(=O)[C@@]2(O)C[C@@](C)(OC(C)=O)[C@H](OCC(C)C)[C@@H]2[C@H]1OCC(C)C	–	–	inactive
CC(=O)O[C@H]1[C@@H](OC(C)=O)C(C)(C)/C=C/[C@@](C)(O)C(=O)[C@@]2(O)C[C@@](C)(OC(C)=O)[C@H](OC(C)=O)[C@@H]2[C@H]2OC(=O)CC[C@@]2(OC(C)=O)[C@@H]1OCC(C)C	–	–	inactive
C=C1[C@H](O)[C@H]2[C@@H](OC(=O)c3ccccc3)[C@](C)(O)C[C@]2(O)C(=O)[C@@H](C)/C=C/C(C)(C)[C@H](OC(C)=O)[C@H](OC(C)=O)[C@H]1OC(=O)c1ccccc1	–	–	inactive
